Reference: ChEMBL document CHEMBL1764988, “Synthesis of 2-(substituted phenyl)-3,5,5-trimethylmorpholine analogues and their effects on monoamine uptake, nicotinic acetylcholine receptor function, and behavioral effects of nicotine” (J Med Chem, 2011)

Legend:
[1] = biological target: Sodium-dependent dopamine transporter (Homo sapiens, UniProt Q01959); test: Inhibition of human DAT in HEK293 cells assessed as inhibition of [3H]dopamine uptake; assay type: cell-based
In short: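 [3H]DA, [3H]NE or [3H]5HT uptake was measured by the corresponding human transporter stably expressed in HEK-293 cells. Values are mean ± standard error of three independent experiments, each run in triplicate.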

[2] = species on record: Mus musculus; test: Effect on body temperature in ICR mouse assessed as inhibition of nicotine-induced hypothermic response; assay type: functional
In short: (§1)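 Male ICR mice (20–25 g) were used to test blockade of acute nicotine effects (tail-flick, hot-plate, locomotor activity, body temperature). At least four doses of test compound were given, with at least eight mice per dose group. Results were expressed as AD50 (mg/kg) with confidence limits, or as % effect at the highest dose tested.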

[3] = biological target: Nicotinic acetylcholine receptor alpha-1/beta-1 (Homo sapiens, UniProt P02708+P11230); test: Antagonist activity at human alpha1beta1 nAChR in HEK293 cells assessed as inhibition of carbamylcholine-induced radiolabeled Rb ion efflux; assay type: functional, cell-based
Chain of Nicotinic acetylcholine receptor alpha-1/beta-1 (P02708 whole entry): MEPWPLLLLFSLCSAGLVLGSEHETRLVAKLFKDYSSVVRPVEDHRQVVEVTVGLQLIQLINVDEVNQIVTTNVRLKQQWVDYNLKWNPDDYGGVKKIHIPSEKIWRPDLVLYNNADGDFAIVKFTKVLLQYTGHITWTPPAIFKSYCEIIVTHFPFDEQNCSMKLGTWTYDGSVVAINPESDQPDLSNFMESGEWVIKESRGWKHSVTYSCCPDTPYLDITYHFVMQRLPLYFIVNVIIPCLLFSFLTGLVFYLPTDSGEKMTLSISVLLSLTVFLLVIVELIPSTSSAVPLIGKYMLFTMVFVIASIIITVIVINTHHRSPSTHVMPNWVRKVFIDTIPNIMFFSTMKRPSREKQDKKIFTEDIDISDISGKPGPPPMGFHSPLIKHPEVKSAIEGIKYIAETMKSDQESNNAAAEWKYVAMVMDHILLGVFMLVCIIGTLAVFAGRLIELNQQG
Chain of Nicotinic acetylcholine receptor alpha-1/beta-1 (P11230 whole entry): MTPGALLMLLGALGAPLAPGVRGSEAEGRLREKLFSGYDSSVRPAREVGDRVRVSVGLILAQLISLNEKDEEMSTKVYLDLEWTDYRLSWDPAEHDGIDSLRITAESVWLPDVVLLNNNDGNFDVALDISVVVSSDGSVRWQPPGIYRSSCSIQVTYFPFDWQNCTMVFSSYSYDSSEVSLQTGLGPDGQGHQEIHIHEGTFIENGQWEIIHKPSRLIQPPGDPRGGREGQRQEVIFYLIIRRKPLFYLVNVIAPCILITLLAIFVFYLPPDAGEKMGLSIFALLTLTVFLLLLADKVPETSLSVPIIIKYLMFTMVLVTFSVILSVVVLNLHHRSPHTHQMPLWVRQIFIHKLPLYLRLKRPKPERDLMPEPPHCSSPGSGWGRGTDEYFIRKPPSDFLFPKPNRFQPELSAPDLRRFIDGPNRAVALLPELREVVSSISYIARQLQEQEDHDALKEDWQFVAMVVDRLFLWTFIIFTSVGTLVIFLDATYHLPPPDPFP
In short: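 86Rb+ efflux from human nAChR subtypes naturally or heterologously expressed in human cell lines. Cells were stimulated with a subtype-specific EC80–EC90 concentration of the full agonist carbamylcholine, alone or with test ligand (log molar series). Specific efflux was expressed as percent of control. IC50 values are means from three independent experiments; SEM is given as a multiplication/division factor.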

[4] = species on record: Mus musculus; test: Effect on behavioral activity in ICR mouse assessed as inhibition of nicotine-induced locomotory response; assay type: functional; in short: as §1
[5] = species on record: Mus musculus; test: Antinociceptive activity in ICR mouse assessed as inhibition of nicotine-induced response by tail flick test; assay type: functional; in short: as §1
[6] = species on record: Mus musculus; test: Antinociceptive activity in ICR mouse assessed as inhibition of nicotine-induced response by hotplate test; assay type: functional; in short: as §1

Chain of Sodium-dependent dopamine transporter (Q01959 whole entry): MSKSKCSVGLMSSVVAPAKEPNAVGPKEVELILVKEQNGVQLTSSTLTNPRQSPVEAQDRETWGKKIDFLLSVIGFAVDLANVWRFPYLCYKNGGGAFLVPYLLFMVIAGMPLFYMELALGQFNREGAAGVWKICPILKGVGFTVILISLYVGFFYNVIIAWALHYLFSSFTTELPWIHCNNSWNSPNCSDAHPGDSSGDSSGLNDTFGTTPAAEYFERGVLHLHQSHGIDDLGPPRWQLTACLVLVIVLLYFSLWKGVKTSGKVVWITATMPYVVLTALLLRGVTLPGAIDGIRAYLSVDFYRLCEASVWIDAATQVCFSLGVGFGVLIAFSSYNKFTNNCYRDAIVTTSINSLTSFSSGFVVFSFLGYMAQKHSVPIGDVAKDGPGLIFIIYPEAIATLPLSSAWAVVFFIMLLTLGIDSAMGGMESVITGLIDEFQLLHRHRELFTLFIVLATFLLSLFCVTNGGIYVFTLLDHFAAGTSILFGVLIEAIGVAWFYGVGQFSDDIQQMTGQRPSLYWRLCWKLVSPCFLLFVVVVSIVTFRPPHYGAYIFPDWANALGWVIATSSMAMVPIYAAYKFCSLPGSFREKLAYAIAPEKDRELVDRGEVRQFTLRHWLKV

Row | SMILES | IC50 [1] | AD50 [2] | IC50 [3] | AD50 [4] | AD50 [5] | AD50 [6]
1 | C[C@@H]1N(C)C(C)(C)CO[C@@]1(O)c1cccc(Cl)c1 | 0.23 µM | >20 mg/kg | 21 µM | 3.8 mg/kg | 0.13 mg/kg | >20 mg/kg
2 | CCC[C@@H]1NC(C)(C)CO[C@@]1(O)c1cccc(Cl)c1 | – | >20 mg/kg | – | 0.49 mg/kg | 0.017 mg/kg | >20 mg/kg
3 | C[C@H]1NC(C)(C)CO[C@]1(O)c1cccc(Cl)c1 | – | >20 mg/kg | – | >20 mg/kg | 1.26 mg/kg | 3.9 mg/kg
4 | C[C@@H]1NC(C)(C)CO[C@@]1(O)c1cccc(Br)c1 | 0.044 µM | >20 mg/kg | 7.3 µM | 2.1 mg/kg | 0.006 mg/kg | >20 mg/kg
